Published values pooled from the literature.
Compare with care: the assays were run in different laboratories.
Observed: enzyme activity
Action: inhibitor
FGFR1: Fibroblast growth factor receptor 1 (FGFR1, Homo sapiens, UniProt P11362)

CCCOc1ccc(OC)c(F)c1C(=O)c1ccc(C(=O)N[C@@H]2CNC[C@H]2NC(=O)c2ccc3[nH]ncc3c2)cc1  remaining activity (FGFR1; 10 µM): 28%
Oc1cccc(-c2nc(N3CCOCC3)c3oc4ncccc4c3n2)c1  remaining activity (FGFR1; 10 µM): 118%
CCN(CC)CCNC(=O)c1c(C)[nH]c(/C=C2\C(=O)Nc3ccc(F)cc32)c1C  remaining activity (FGFR1; 1 µM): 22%
Nc1nc(Nc2ccccc2)sc1C(=O)c1c(F)cccc1F  remaining activity (FGFR1; 10 µM): 64%
Cc1cnc(NC2CCOCC2)nc1-n1cnc(C(=O)NC(CN)c2cc(F)cc(Cl)c2)c1 (stereo not drawn)  remaining activity (Fibroblast growth factor receptor 1 (FGFR1, Homo sapiens, UniProt P11362, V561M); radiometric; 1 µM): 104%
CC(C)(C)C(=O)c1sc(NC2CCCCC2)nc1N  remaining activity (FGFR1; 10 µM): 87%
COc1cc(Nc2cnc(C#N)c(O[C@H](C)CN(C)C)n2)ncc1-c1cnn(C)c1  remaining activity (FGFR1; radiometric; 10 µM): 39%
COc1cc(Cl)c(C(=O)N[C@@H](CN[C@H]2CC[C@@H](N)CC2)Cc2ccc(C#N)cc2)cc1-c1ccc(CN[C@H](C)c2ccc(C)cc2)o1  remaining activity (FGFR1; 1 µM): 94%
CC(C)(C)c1nc2c(s1)c1nc(N)ncc1c1ccc(NS(=O)(=O)c3c(F)cccc3F)c(F)c12  remaining activity (FGFR1; radiometric; 1 µM): 90%
Cc1[nH]c(/C=C2\C(=O)Nc3ccc(F)cc32)c(C)c1C(=O)N[C@H]1CCN(C(=O)N(C)C)C1  remaining activity (FGFR1; 1 µM): 90%
Cn1c(=O)n(-c2ccc(C(C)(C)C#N)cc2)c2c3cc(-c4cnc5ccccc5c4)ccc3ncc21  remaining activity (FGFR1; 10 µM): 106%
Cc1sc(C(=O)NC2COC2)cc1-n1cc(NC(=O)Nc2c(F)cccc2Cl)cn1  remaining activity (FGFR1; 10 µM): 114%
